Measurements: ChEMBL document CHEMBL4033772, “New Class of Antitrypanosomal Agents Based on Imidazopyridines” (ACS Med Chem Lett, 2017)
≈ marks a conversion by molar mass, not a printed value. Calls of active or inactive are those of the source. The calls are words filed in the database; no cut-off is given here.

How the values were obtained:
[1] = Cytotoxicity against human CRL8155 cells after 48 hrs by Alamar Blue-based assay; type: cell-based; details: CRL8155, 48 h
Outline: (§1)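 Cytotoxicity tested against human lymphoblasts CRL-8155 and hepatocytes HepG2. Highest concentration tested was 50 µM.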

Trypanosoma cruzi [2] = assay: Antitrypanosomal activity against Trypanosoma cruzi Tulahuen amastigotes infected in mouse 3T3 cells after 6 days by beta galactosidase reporter asay; type: functional, cell-based; details: NIH3T3, 144 h
[3] = system: Trypanosoma brucei brucei; assay: Antitrypanosomal activity against Trypanosoma brucei brucei BF427 after 48 hrs by Alamar Blue-based assay; type: functional; details: BF427, 48 h
HepG2 = assay: Cytotoxicity against human HepG2 cells after 48 hrs by Alamar Blue-based assay; type: cell-based; details: HepG2, 48 h; outline: as §1
[4] = Half life in mouse liver microsomes by LC-MS/MS method; type: ADME, microsome
Outline: (§2)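 Incubation with mouse liver microsomes, run in duplicate. Testosterone and dextromethorphan included as controls in each assay.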

[5] = Plasma concentration in Swiss Webster mouse at 5 mg/kg, ip after 1 hr by LC-MS/MS analysis; type: ADME, organism-based
Outline: (§3)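 Mice in groups of three got a single 5 mg/kg ip dose. Animals were sacrificed 1 h postdose, and brain and plasma were collected for analysis. Brain:plasma ratio was calculated from the mean concentrations.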

[6] = Solubility of the compound in HCl at pH 2.0 at 50 uM after overnight incubation by LC-MS/MS method; type: physicochemical
Outline: (§4)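 Solubility measured at pH 7.4, 6.5 and 2.0.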

[7] = Solubility of the compound in PBS at pH 7.4 at 50 uM after overnight incubation by LC-MS/MS method; type: physicochemical; outline: as §4
[8] = Protein binding in Swiss Webster mouse plasma assessed as drug recovery at 2 uM by LC-MS/MS analysis; type: ADME, cell-free; details: read-out: Drug recovery
Outline: (§5)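 Plasma protein binding measured in 100% mouse plasma, giving % recovery and % fraction unbound. Propranolol control included in every experiment.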

[9] = Fraction unbound in Swiss Webster mouse plasma at 2 uM by LC-MS/MS analysis; type: ADME, cell-free; outline: as §5
Liver = assay: Stability of the compound in mouse liver microsomes assessed as compound remaining by LC-MS/MS method; type: ADME, microsome; outline: as §2
[10] = Ratio of drug level in Swiss Webster mouse brain to plasma at 5 mg/kg, ip measured after 1 hr by LC-MS/MS analysis; type: ADME, organism-based; details: read-out: BPR; outline: as §3
[11] = Solubility of the compound in PBS at pH 6.5 at 50 uM after overnight incubation by LC-MS/MS method; type: physicochemical; outline: as §4
[12] = Drug level in Swiss Webster mouse brain at 5 mg/kg, ip after 1 hr by LC-MS/MS analysis; type: ADME, organism-based; details: read-out: Drug uptake; outline: as §3
[13] = Selectivity ratio of EC50 for Trypanosoma cruzi Tulahuen amastigotes to EC50 for Trypanosoma brucei brucei BF427; type: functional
Trypanosoma cruzi [14] = assay: Antitrypanosomal activity against bioluminescent PpyRE9h expressing Trypanosoma cruzi Tulahuen […] infected subcutaneously in BALB/c mouse assessed as suppression of Trypanosoma cruzi infection at 100 mg/kg, po qd administered for 5 days measured after 6 weeks by IVIS imaging analysis; type: functional, organism-based

Compound: Cc1noc(C)c1C(=O)Nc1ccn2cc(-c3ccc(F)c(F)c3)nc2c1
- EC50 [1]: > 50 µM
- EC50 (Trypanosoma cruzi [2]): 9060 nM
- EC90 (Trypanosoma cruzi [2]): > 20000 nM
- EC50 [3]: > 20000 nM
- EC90 [3]: > 20000 nM
- EC50 (HepG2): > 50 µM

Compound: C[C@]12CC[C@H]3[C@@H](CCC4=CC(=O)CC[C@@]43C)[C@@H]1CC[C@@H]2O [TESTOSTERONE]
- half-life [4]: 5.68 min

Compound: O=C(Nc1ccn2cc(-c3ccc(F)c(F)c3)nc2c1)N1CC[C@H](F)C1
- half-life [4]: > 60 min
- concentration at 1 h [5]: 4.84 µM
- EC50 [1]: 35.3 µM
- solubility at 50 µM [6]: 45.9 µM (≈ 16.5 µg/mL)
- EC50 (Trypanosoma cruzi [2]): 390 nM
- EC90 (Trypanosoma cruzi [2]): 600 nM
- solubility at 50 µM [7]: 32.8 µM (≈ 11.8 µg/mL)
- recovery at 2 µM [8]: 64.5%
- fraction unbound at 2 µM [9]: 0.04
- Stability (Liver): 100%
- Kp at 1 h [10]: 0.114
- EC50 [3]: 160 nM
- EC90 [3]: 310 nM
- solubility at 50 µM [11]: 49.9 µM (≈ 18 µg/mL)
- EC50 (HepG2): > 50 µM
- concentration at 1 h [12]: 550 nM

Compound: O=C(Nc1ccn2cc(-c3cccc(F)c3)nc2c1)N1CCCC1
- EC50 [1]: > 50 µM
- EC50 (Trypanosoma cruzi [2]): 2950 nM
- EC90 (Trypanosoma cruzi [2]): 6010 nM
- EC50 [3]: 730 nM
- EC90 [3]: 880 nM
- EC50 (HepG2): > 50 µM

Compound: O=C(Nc1ccn2cc(-c3cccc(F)c3F)nc2c1)N1CCCC1
- EC50 [1]: > 50 µM
- EC50 (Trypanosoma cruzi [2]): 1020 nM
- EC90 (Trypanosoma cruzi [2]): 1610 nM
- EC50 [3]: 580 nM
- EC90 [3]: 2760 nM
- EC50 (HepG2): > 50 µM

Compound: O=C(Nc1ccn2cc(-c3cccs3)nc2c1)N1CC[C@H](F)C1
- EC50 [1]: > 50 µM
- EC50 (Trypanosoma cruzi [2]): 2680 nM
- EC90 (Trypanosoma cruzi [2]): 3920 nM
- EC50 [3]: 1000 nM
- EC90 [3]: 2670 nM
- EC50 (HepG2): > 50 µM

Compound: O=C(Nc1ccn2cc(-c3ccccc3)nc2c1)N1CCCCC1
- EC50 [1]: > 50 µM
- EC50 (Trypanosoma cruzi [2]): 2750 nM
- EC90 (Trypanosoma cruzi [2]): 12300 nM
- EC50 [3]: 2510 nM
- EC90 [3]: 4200 nM
- EC50 (HepG2): > 50 µM

Compound: CCN(CC)CCCC(C)Nc1c2ccc(Cl)cc2nc2ccc(OC)cc12 (stereo unspecified) [QUINACRINE]
- EC50 [1]: 4.23 µM

Compound: O=C(Nc1ccn2cc(-c3ccc(F)c(F)c3)nc2c1)N1CCCC1
- EC50 [1]: > 50 µM
- EC50 (Trypanosoma cruzi [2]): 2240 nM
- EC90 (Trypanosoma cruzi [2]): 2570 nM
- EC50 [3]: 320 nM
- EC90 [3]: 730 nM
- EC50 (HepG2): > 50 µM
- Ratio EC50 [13]: 7

Compound: O=C(Nc1ccn2cc(-c3cccc(F)c3F)nc2c1)N1CC[C@H](F)C1
- half-life [4]: > 60 min
- EC50 [1]: > 50 µM
- solubility at 50 µM [6]: 53.1 µM (≈ 19.1 µg/mL)
- EC50 (Trypanosoma cruzi [2]): 940 nM
- EC90 (Trypanosoma cruzi [2]): 1360 nM
- solubility at 50 µM [7]: 6.4 µM (≈ 2.31 µg/mL)
- recovery at 2 µM [8]: 68.4%
- fraction unbound at 2 µM [9]: 0.026
- Stability (Liver): 86.3%
- EC50 [3]: 180 nM
- EC90 [3]: 920 nM
- solubility at 50 µM [11]: 6.8 µM (≈ 2.45 µg/mL)
- EC50 (HepG2): > 50 µM

Compound: O=C(Nc1ccn2cc(-c3ccc(F)c(F)c3)nc2c1)c1cccnc1
- EC50 [1]: > 50 µM
- EC50 (Trypanosoma cruzi [2]): 6270 nM
- EC90 (Trypanosoma cruzi [2]): > 20000 nM
- EC50 [3]: 6300 nM
- EC90 [3]: > 20000 nM
- EC50 (HepG2): > 50 µM

Compound: O=C(Nc1ccn2cc(-c3ccccc3)nc2c1)N1CCCC1
- EC50 [1]: 36 µM
- EC50 (Trypanosoma cruzi [2]): 4460 nM
- EC90 (Trypanosoma cruzi [2]): 6440 nM
- EC50 [3]: 2230 nM
- EC90 [3]: 3270 nM
- EC50 (HepG2): > 50 µM

Compound: Cn1nc(C(C)(C)C)cc1C(=O)Nc1cc2nc(-c3ccc(F)c(F)c3)cn2cn1
- half-life [4]: 60 min
- EC50 [1]: 14.5 µM
- solubility at 50 µM [6]: 1.3 µM (≈ 0.534 µg/mL)
- EC50 (Trypanosoma cruzi [2]): 170 nM
- EC90 (Trypanosoma cruzi [2]): 640 nM
- solubility at 50 µM [7]: 2.7 µM (≈ 1.11 µg/mL)
- recovery at 2 µM [8]: 73.3%
- fraction unbound at 2 µM [9]: 0.007
- Stability (Liver): 47.1%
- EC50 [3]: 6990 nM
- EC90 [3]: > 20000 nM
- solubility at 50 µM [11]: 7.6 µM (≈ 3.12 µg/mL)
- EC50 (HepG2): > 50 µM

Compound: O=C(Nc1ccn2cc(-c3ccc(F)c(F)c3)nc2n1)N1CC[C@H](F)C1
- EC50 [1]: > 50 µM
- EC50 (Trypanosoma cruzi [2]): 2530 nM
- EC90 (Trypanosoma cruzi [2]): > 20000 nM
- recovery at 2 µM [8]: 49%
- fraction unbound at 2 µM [9]: 0.081
- EC50 [3]: > 20000 nM
- EC90 [3]: > 20000 nM
- solubility at 50 µM [11]: 42 µM (≈ 15.2 µg/mL)
- EC50 (HepG2): > 50 µM

Compound: O=C(Nc1ccn2cc(-c3cccc(F)c3)nc2c1)N1CCCCC1
- EC50 [1]: > 50 µM
- EC50 (Trypanosoma cruzi [2]): 3100 nM
- EC90 (Trypanosoma cruzi [2]): 4530 nM
- EC50 [3]: 970 nM
- EC90 [3]: 1480 nM
- EC50 (HepG2): > 50 µM

Compound: O=C(Nc1ccn2cc(-c3cccc(F)c3)nc2c1)N1CC[C@H](F)C1
- half-life [4]: > 60 min
- EC50 [1]: 29.7 µM
- solubility at 50 µM [6]: 52 µM (≈ 17.8 µg/mL)
- EC50 (Trypanosoma cruzi [2]): 710 nM
- EC90 (Trypanosoma cruzi [2]): 880 nM
- solubility at 50 µM [7]: 49.7 µM (≈ 17 µg/mL)
- recovery at 2 µM [8]: 68.5%
- fraction unbound at 2 µM [9]: 0.03
- Stability (Liver): 84.5%
- EC50 [3]: 160 nM
- EC90 [3]: 820 nM
- solubility at 50 µM [11]: 43.8 µM (≈ 15 µg/mL)
- EC50 (HepG2): > 50 µM

Compound: O=C(Nc1ccn2cc(-c3cccc(F)c3F)nc2c1)N1CCCCC1
- EC50 [1]: > 50 µM
- EC50 (Trypanosoma cruzi [2]): 1000 nM
- EC90 (Trypanosoma cruzi [2]): 1580 nM
- EC50 [3]: 720 nM
- EC90 [3]: 870 nM
- EC50 (HepG2): > 50 µM

Compound: N=C(N)c1ccc(OCCCCCOc2ccc(C(=N)N)cc2)cc1 [PENTAMIDINE]
- EC50 [3]: 2.16 nM
- EC90 [3]: 6.13 nM

Compound: O=C(Nc1ccn2cc(-c3ccc(F)c(F)c3)nc2c1)c1cccnc1Cl
- EC50 [1]: > 50 µM
- EC50 (Trypanosoma cruzi [2]): 7340 nM
- EC90 (Trypanosoma cruzi [2]): > 20000 nM
- EC50 [3]: > 20000 nM
- EC90 [3]: > 20000 nM
- EC50 (HepG2): > 50 µM

Compound: O=C(Nc1ccn2cc(-c3ccccc3)nc2c1)N1CC[C@H](F)C1
- EC50 [1]: 44.6 µM
- EC50 (Trypanosoma cruzi [2]): 1080 nM
- EC90 (Trypanosoma cruzi [2]): 1730 nM
- EC50 [3]: 620 nM
- EC90 [3]: 770 nM
- EC50 (HepG2): > 50 µM

Compound: CC(C)NCC(O)COc1cccc2ccccc12 (stereo unspecified) [PROPRANOLOL]
- recovery at 2 µM [8]: 75.7%
- fraction unbound at 2 µM [9]: 0.114

Compound: O=C(Nc1ccc2nc(-c3ccc(F)c(F)c3)cn2c1)N1CC[C@H](F)C1
- EC50 [1]: > 50 µM
- EC50 (Trypanosoma cruzi [2]): 9940 nM
- EC90 (Trypanosoma cruzi [2]): > 20000 nM
- EC50 [3]: > 20000 nM
- EC90 [3]: > 20000 nM
- EC50 (HepG2): > 50 µM

Compound: Cn1nc(C(C)(C)C)cc1C(=O)Nc1ccn2cc(-c3ccc(F)c(F)c3)nc2c1
- EC50 [1]: > 50 µM
- EC50 (Trypanosoma cruzi [2]): 570 nM
- EC90 (Trypanosoma cruzi [2]): 1520 nM
- EC50 [3]: 710 nM
- EC90 [3]: > 20000 nM
- EC50 (HepG2): > 50 µM

Compound: COc1ccc2c(c1)[C@]13CCCC[C@@H]1[C@H](C2)N(C)CC3 [DEXTROMETHORPHAN]
- half-life [4]: 1.11 min

Compound: O=C(Cn1ccnc1[N+](=O)[O-])NCc1ccccc1 [BENZNIDAZOLE]
- EC50 (Trypanosoma cruzi [2]): 690 nM
- EC90 (Trypanosoma cruzi [2]): 1360 nM
- Activity (Trypanosoma cruzi [14]): Active

Compound: O=C(Nc1ccn2cc(-c3ccc(F)c(F)c3)nc2c1)N1CCCCC1
- EC50 [1]: 47.4 µM
- EC50 (Trypanosoma cruzi [2]): 2840 nM
- EC90 (Trypanosoma cruzi [2]): 4400 nM
- EC50 [3]: 1200 nM
- EC90 [3]: 1750 nM
- EC50 (HepG2): > 50 µM

Compound: O=C(Nc1ccn2cc(-c3nccs3)nc2c1)N1CC[C@H](F)C1
- EC50 [1]: > 50 µM
- EC50 (Trypanosoma cruzi [2]): > 20000 nM
- EC90 (Trypanosoma cruzi [2]): > 20000 nM
- EC50 [3]: > 20000 nM
- EC90 [3]: > 20000 nM
- EC50 (HepG2): > 50 µM
